Tests used:
[1] = target: T1, Dihydroorotate dehydrogenase (Plasmodium falciparum, UniProt Q54A96); experiment: Inhibition of Plasmodium falciparum DHODH assessed as reduction of 2,6-dichloroindophenol by stopped flow spectroscopy
T1 sequence (Q54A96 whole entry): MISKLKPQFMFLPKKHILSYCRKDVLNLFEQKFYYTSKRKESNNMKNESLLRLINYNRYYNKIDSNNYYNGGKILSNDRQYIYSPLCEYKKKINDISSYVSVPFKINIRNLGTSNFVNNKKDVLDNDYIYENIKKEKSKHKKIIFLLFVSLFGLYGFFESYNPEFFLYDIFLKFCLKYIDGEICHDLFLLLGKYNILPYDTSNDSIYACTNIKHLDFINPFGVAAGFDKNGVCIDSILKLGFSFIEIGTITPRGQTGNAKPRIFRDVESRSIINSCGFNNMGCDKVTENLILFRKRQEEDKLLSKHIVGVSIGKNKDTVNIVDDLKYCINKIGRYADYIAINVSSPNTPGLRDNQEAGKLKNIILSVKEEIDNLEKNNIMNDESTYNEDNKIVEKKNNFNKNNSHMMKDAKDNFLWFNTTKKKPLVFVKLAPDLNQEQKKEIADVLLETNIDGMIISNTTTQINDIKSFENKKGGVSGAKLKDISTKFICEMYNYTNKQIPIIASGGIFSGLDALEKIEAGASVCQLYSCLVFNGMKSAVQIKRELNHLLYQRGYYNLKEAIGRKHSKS
Summary of the method: (§1)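 Truncated soluble enzyme expressed in E. coli. Steady-state assay: DCIP (0.12 mM) reduction at 600 nm, 5–10 nM enzyme, 0.2 mM L-dihydroorotate, 0.02 mM CoQD, in 100 mM HEPES pH 8.0, 150 mM NaCl, 10% glycerol, 0.1% Triton, 20°C.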

Plasmodium falciparum [2] = experiment: Antiplasmodial activity against Plasmodium falciparum 3D7 in erythrocytes as [3H]hypoxanthine uptake; assay type: functional, organism-based
Summary of the method: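 Parasites grown in RPMI-1640 with 20% human type A+ plasma and 2% (w/v) red blood cells; drug-treated infected erythrocytes assayed for [3H]-hypoxanthine uptake. Triplicate points over a range of inhibitor concentrations; EC50 from fit of % proliferation to a Hill-type equation; reported values average at least 2 independent experiments.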

[3] = target: Dihydroorotate dehydrogenase (quinone), mitochondrial (Homo sapiens, UniProt Q02127); experiment: Inhibition of human DHODH assessed as reduction of 2,6-dichloroindophenol by stopped flow spectroscopy
Summary of the method: as §1, with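 “20°C. CoQ-independent oxidase background subtracted; triplicate points per concentration; IC50 from curve fit, ≥2 experiments.” for “20°C.”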

Plasmodium falciparum [4] = experiment: Antiplasmodial activity against Plasmodium falciparum FCR3 in erythrocytes as [3H]hypoxanthine uptake; conditions: FCR3, 3 h
Plasmodium falciparum [5] = experiment: Antiplasmodial activity against Plasmodium falciparum K1 in erythrocytes as [3H]hypoxanthine uptake; conditions: K1, 3 h
Plasmodium falciparum [6] = experiment: Antiplasmodial activity against Plasmodium falciparum Dd2 in erythrocytes as [3H]hypoxanthine uptake; conditions: Dd2, 3 h
Plasmodium falciparum [7] = experiment: Antiplasmodial activity against Plasmodium falciparum HB3 in erythrocytes as [3H]hypoxanthine uptake; conditions: HB3, 3 h
Plasmodium falciparum [8] = experiment: Antiplasmodial activity against Plasmodium falciparum D6 in erythrocytes as [3H]hypoxanthine uptake; conditions: D6, 3 h
L1210 = experiment: Cytotoxicity against mouse L1210 cells

Chain of Dihydroorotate dehydrogenase (quinone), mitochondrial (Q02127 whole entry): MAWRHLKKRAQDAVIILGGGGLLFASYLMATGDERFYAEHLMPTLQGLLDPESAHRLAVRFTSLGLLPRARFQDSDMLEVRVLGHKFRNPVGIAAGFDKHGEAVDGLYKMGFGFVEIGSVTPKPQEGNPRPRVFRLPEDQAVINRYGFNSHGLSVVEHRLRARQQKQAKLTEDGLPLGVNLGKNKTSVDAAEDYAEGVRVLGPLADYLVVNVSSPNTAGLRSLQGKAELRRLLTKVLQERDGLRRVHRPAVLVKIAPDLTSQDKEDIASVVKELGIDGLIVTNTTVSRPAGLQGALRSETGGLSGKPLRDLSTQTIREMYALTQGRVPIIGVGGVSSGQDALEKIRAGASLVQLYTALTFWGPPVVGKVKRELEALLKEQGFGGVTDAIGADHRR

Structure (SMILES) | IC50 [1] [µM] | IC50 (Plasmodium falciparum [2]) [µM] | IC50 [3] [µM] | EC50 (Plasmodium falciparum [4]) [µM] | EC50 (Plasmodium falciparum [5]) [µM] | EC50 (Plasmodium falciparum [6]) [µM] | EC50 (Plasmodium falciparum [7]) [µM] | EC50 (Plasmodium falciparum [8]) [µM] | EC50 (L1210) [µM]
Cc1cc(Nc2ccccc2)n2ncnc2n1 | > 100 | > 100 | > 200 | – | – | – | – | – | –
Cc1cc(Nc2cccc3ccccc23)n2ncnc2n1 | 45 | 4.4 | > 200 | – | – | – | – | – | –
Cc1cc(Nc2ccc3ncccc3c2)n2ncnc2n1 | 1.2 | 2.2 | > 200 | – | – | – | – | – | –
Cc1cc(Nc2ccc3cc4ccccc4cc3c2)n2ncnc2n1 | 0.056 | 0.19 | > 200 | – | – | – | – | – | –
Cc1cc(N(C)c2ccc3ccccc3c2)n2ncnc2n1 | 3 | 16 | > 200 | – | – | – | – | – | –
Cc1cc(N(Cc2ccccc2)c2ccc3ccccc3c2)n2ncnc2n1 | 93 | 35 | > 200 | – | – | – | – | – | –
Cc1cc(Nc2ccc(C(N)=O)cc2)n2ncnc2n1 | > 200 | > 50 | > 200 | – | – | – | – | – | –
Cc1cc(Nc2cc3ccccc3cc2O)n2ncnc2n1 | 0.33 | 1.7 | > 200 | – | – | – | – | – | –
Cc1cc(Nc2cnc3ccccc3c2)n2ncnc2n1 | 1.7 | 1.6 | > 200 | – | – | – | – | – | –
FC(F)(F)c1cc(Nc2ccc3ccccc3c2)n2ncnc2n1 | 0.21 | 3.3 | > 200 | – | – | – | – | – | –

More lines, main results first:

IC50 [1] [µM] | IC50 (Plasmodium falciparum [2]) [µM] | IC50 [3] [µM] | EC50 (Plasmodium falciparum [4]) [µM] | EC50 (Plasmodium falciparum [5]) [µM] | EC50 (Plasmodium falciparum [6]) [µM] | EC50 (Plasmodium falciparum [7]) [µM] | EC50 (Plasmodium falciparum [8]) [µM] | Structure (SMILES) | EC50 (L1210) [µM]
– | 0.079 | > 200 | 0.18 | 0.14 | 0.14 | 0.1 | 0.058 | Cc1cc(Nc2ccc3ccccc3c2)n2ncnc2n1 | > 10
0.19 | 0.31 | > 200 | – | – | – | – | – | CCc1cc(Nc2ccc3ccccc3c2)n2ncnc2n1 | –
2 | 0.41 | > 200 | – | – | – | – | – | Cc1cc(Nc2ccc3c(=O)cc(C)oc3c2)n2ncnc2n1 | –
0.16 | 0.55 | > 200 | – | – | – | – | – | Cc1nc2ncnn2c(Nc2ccc3ccccc3c2)c1C | –
